Data: ChEMBL document CHEMBL1136272, “Development of a presynaptic 5-HT1A antagonist” (Bioorg Med Chem Lett, 2003)

Tests used:
[1] = target: T1, Adrenergic receptor alpha-1 (Rattus norvegicus, UniProt P15823+P23944+P43140); experiment: Inhibitory concentration required against alpha-1 adrenergic receptor in rat cortex using [3H]-WB- 4101
T1 sequence (P15823 whole entry): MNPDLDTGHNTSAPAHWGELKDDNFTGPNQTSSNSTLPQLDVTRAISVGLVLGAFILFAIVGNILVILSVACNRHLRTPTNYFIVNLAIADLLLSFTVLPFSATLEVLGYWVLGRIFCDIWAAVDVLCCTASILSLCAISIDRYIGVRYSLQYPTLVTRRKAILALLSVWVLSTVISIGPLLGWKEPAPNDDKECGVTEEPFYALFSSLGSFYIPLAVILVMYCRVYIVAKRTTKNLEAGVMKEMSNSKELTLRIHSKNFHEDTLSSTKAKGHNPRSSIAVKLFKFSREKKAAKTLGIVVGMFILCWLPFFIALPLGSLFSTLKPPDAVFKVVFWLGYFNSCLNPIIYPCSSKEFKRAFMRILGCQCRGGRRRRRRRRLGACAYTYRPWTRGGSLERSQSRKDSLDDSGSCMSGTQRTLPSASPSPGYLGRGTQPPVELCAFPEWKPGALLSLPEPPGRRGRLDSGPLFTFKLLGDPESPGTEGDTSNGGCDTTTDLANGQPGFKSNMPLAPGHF
T1 sequence (P23944 whole entry): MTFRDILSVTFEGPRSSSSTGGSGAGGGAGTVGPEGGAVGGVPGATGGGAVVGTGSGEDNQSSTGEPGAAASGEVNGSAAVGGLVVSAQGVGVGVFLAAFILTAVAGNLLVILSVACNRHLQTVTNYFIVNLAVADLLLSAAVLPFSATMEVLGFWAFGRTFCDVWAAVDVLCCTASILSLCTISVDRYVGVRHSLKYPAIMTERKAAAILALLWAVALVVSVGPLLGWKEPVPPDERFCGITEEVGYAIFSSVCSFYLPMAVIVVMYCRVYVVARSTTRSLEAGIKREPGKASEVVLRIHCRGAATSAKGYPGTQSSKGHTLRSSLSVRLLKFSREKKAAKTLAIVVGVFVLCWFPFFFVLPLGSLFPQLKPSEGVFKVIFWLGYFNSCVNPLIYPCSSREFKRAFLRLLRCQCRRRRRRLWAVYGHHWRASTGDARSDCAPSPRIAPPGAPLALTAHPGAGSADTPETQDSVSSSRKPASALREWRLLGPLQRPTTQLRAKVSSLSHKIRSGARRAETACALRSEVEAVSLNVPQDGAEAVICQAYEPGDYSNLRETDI
T1 sequence (P43140 whole entry): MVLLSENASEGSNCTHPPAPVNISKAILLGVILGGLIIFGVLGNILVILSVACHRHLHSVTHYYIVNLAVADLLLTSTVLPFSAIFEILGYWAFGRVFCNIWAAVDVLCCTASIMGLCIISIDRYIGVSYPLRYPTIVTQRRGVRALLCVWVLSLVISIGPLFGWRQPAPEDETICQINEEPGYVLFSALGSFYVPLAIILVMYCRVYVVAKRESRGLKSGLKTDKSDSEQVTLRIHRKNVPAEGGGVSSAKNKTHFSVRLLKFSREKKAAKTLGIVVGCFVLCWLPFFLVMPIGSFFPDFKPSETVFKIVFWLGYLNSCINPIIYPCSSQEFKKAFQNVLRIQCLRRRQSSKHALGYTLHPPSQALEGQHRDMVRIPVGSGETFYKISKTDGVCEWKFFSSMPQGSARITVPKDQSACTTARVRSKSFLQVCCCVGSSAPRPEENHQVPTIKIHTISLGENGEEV

[2] = target: Serotonin 2 (5-HT2) receptor (Rattus norvegicus, UniProt P30994+P08909+P14842); experiment: Inhibitory concentration required against 5-hydroxytryptamine 2 receptor in rat cortex using [3H]spiperone
D(2) dopamine receptor = D(2) dopamine receptor (Rattus norvegicus, UniProt P61169); experiment: Inhibitory concentration required against Dopamine receptor D2 in rat striatum; format: tissue-based
[3] = target: T2, Adrenergic receptor alpha-2 (Rattus norvegicus, UniProt P22086+P19328+P22909); experiment: Inhibitory concentration required against Alpha-2 adrenergic receptor in rat cortex [3H]clonidine
T2 sequence (P22086 whole entry): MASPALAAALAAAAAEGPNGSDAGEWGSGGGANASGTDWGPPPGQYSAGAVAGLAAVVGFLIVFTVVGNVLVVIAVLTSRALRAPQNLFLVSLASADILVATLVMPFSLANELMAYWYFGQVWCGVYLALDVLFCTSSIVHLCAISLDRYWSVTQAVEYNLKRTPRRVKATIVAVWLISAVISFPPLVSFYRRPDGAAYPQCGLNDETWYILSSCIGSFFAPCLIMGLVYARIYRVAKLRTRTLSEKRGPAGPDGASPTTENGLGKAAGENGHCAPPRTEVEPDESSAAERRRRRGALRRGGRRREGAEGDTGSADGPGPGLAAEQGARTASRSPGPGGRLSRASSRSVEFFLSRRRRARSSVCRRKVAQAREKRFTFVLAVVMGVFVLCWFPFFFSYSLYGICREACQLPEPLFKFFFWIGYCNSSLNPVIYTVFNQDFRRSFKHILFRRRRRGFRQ
T2 sequence (P19328 whole entry): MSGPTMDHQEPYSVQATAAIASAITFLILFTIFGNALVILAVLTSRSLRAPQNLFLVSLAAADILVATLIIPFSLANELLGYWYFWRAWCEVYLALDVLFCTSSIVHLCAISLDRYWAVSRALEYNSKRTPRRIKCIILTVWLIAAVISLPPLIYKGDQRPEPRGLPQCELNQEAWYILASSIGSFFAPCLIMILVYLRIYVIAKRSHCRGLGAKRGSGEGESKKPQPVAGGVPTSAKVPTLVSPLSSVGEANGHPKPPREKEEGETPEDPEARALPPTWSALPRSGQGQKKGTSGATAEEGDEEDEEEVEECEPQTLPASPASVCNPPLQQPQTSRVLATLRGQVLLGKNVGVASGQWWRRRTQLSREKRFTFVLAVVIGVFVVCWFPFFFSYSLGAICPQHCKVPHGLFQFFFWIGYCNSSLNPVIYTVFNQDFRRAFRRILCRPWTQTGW
T2 sequence (P22909 whole entry): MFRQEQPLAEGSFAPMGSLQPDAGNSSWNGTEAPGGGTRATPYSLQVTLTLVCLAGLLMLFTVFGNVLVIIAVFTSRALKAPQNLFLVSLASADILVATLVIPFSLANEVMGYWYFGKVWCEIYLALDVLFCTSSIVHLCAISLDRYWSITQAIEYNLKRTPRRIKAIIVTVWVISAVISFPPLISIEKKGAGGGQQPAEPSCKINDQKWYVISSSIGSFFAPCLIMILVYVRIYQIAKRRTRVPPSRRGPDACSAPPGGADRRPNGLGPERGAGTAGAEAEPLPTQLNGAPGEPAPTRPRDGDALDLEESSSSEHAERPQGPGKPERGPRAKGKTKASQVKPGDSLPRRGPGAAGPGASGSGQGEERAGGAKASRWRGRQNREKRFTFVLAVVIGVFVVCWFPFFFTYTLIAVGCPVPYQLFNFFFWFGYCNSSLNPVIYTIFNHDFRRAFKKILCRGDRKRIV

[4] = target: 5-hydroxytryptamine receptor 1B (Rattus norvegicus, UniProt P28564); experiment: Inhibitory concentration required against 5-hydroxytryptamine 1B receptor in rat striatum using [3H]5-HT; format: tissue-based
Rattus norvegicus [5] = experiment: Social interaction time determined in vivo in rat at 0.1 mg/kg of ip administration; format: functional; conditions: route intraperitoneal
Outline: (§1)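 Rat social interaction paradigm with total motor activity counts recorded in the same session. All compounds were given ip, with a saline-treated control group. Combination arms gave a 0.1 mg/kg agent together with a second agent at 1 mg/kg, both ip. Social interaction time (s) and motor counts are reported as mean ± SEM, with significance tested against saline control.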

[6] = target: Sodium-dependent serotonin transporter (Rattus norvegicus, UniProt P31652); experiment: Inhibitory concentration required against 5-HT uptake in rat cortex
[7] = target: T3, 5-hydroxytryptamine receptor 1A (Rattus norvegicus, UniProt P19327); experiment: Inhibition of the 5-hydroxytryptamine 1A receptor in rat dorsal raphe
T3 sequence (P19327 whole entry): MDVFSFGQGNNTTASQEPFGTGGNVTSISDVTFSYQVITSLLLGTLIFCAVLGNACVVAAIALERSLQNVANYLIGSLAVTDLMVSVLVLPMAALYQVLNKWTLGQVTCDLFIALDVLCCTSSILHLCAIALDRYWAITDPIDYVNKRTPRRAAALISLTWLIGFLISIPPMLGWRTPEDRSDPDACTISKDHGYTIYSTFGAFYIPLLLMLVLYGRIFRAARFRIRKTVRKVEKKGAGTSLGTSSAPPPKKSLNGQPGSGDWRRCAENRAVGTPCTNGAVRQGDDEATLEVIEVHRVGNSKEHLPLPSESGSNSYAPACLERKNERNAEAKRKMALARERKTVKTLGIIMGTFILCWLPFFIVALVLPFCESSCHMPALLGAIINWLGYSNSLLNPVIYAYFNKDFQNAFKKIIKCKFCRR

Rattus norvegicus [8] = experiment: In vivo motor activity determined in rat at 0.1 mg/kg of ip administration; format: functional; conditions: route intraperitoneal; outline: as §1
Rattus norvegicus [9] = experiment: Social interaction time determined in vivo rat at 1.7 mg/kg of ip administration; format: functional; conditions: route intraperitoneal
Outline: (§2)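 Rats dosed i.p. against a saline-treated control group. Social interaction time (s) and total motor activity (counts) were recorded in the same social-interaction session and reported as mean ± SEM, with significance tested against saline control.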

Rattus norvegicus [10] = experiment: In vivo motor activity determined in rat at 1.7 mg/kg of ip administration; format: functional; conditions: route intraperitoneal; outline: as §2
Rattus norvegicus [11] = experiment: Social interaction time determined in vivo in rat at 1.7 + 1 mg/kg of ip administration; format: functional; conditions: route intraperitoneal; outline: as §2
Rattus norvegicus [12] = experiment: In vivo motor activity determined in rat at 1.7 + 1 mg/kg of ip administration; format: functional; conditions: route intraperitoneal; outline: as §2

Chain of 5-hydroxytryptamine receptor 1B (P28564 whole entry): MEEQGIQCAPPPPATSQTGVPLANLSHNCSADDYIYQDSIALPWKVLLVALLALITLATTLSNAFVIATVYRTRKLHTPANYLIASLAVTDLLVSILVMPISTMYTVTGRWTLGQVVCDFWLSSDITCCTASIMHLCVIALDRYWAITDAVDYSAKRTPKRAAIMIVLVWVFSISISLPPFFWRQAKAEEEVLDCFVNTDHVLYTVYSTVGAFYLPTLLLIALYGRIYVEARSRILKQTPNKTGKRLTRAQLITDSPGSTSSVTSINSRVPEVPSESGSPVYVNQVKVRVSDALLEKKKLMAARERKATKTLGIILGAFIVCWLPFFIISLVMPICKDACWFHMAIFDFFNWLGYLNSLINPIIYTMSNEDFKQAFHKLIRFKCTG
Chain of D(2) dopamine receptor (P61169 whole entry): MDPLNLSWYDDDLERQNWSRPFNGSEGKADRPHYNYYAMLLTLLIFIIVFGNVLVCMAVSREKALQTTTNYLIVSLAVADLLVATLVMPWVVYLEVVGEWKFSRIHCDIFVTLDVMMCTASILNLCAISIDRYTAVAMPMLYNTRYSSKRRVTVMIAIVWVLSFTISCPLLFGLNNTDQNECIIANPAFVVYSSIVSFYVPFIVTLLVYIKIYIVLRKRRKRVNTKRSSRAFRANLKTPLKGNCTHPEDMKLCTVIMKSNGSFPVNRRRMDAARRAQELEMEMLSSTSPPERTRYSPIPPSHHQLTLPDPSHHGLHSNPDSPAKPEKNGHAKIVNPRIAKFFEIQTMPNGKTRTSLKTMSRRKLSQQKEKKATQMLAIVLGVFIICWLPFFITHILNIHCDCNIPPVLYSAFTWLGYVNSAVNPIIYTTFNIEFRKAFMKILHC
Chain of Sodium-dependent serotonin transporter (P31652 whole entry): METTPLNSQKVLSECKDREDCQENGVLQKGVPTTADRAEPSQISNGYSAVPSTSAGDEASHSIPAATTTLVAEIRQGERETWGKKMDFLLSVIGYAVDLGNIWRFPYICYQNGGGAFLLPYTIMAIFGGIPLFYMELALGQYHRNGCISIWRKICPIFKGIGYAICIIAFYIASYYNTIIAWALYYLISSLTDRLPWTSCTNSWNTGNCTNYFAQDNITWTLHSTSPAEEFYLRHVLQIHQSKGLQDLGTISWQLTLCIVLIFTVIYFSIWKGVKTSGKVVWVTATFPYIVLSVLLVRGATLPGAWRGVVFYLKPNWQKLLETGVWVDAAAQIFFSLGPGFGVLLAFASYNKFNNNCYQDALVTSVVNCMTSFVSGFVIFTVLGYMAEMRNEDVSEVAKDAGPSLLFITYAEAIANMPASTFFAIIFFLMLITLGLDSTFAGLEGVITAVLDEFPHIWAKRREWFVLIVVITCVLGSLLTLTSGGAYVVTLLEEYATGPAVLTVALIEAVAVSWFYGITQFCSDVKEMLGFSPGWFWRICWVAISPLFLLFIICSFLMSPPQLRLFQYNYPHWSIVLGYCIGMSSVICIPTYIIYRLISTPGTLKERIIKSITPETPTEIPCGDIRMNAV

For `OC1(c2ccc3c(c2)OCO3)CCC(N2CCN(Cc3ccccc3)CC2)CC1` (stereo not drawn), the IC50 [1] was 700 nM, the IC50 [2] was 11000 nM and the IC50 (D(2) dopamine receptor) was 1700 nM. For the same molecule, the IC50 [3] was 410 nM, the IC50 [4] was over 1000 nM and the Time (Rattus norvegicus [5]) was 104 s. It also gave an IC50 [6] of over 1000 nM, an IC50 [7] of 20 nM and a Motor activity (Rattus norvegicus [8]) of 4700 Counts.

In the case of `CN1C(=O)CN=C(c2ccccc2)c2cc(Cl)ccc21` [DIAZEPAM], the Time (Rattus norvegicus [9]) is reported as 120 s and the Motor activity (Rattus norvegicus [10]) is reported as 5100 Counts.

`CN1C(=O)CN=C(c2ccccc2)c2cc(Cl)ccc21.COc1cccc(CN2CCN(C3CCC(O)(c4ccc5c(c4)OCO5)CC3)CC2)c1` (stereo not drawn) showed a Time (Rattus norvegicus [11]) of 113 s and a Motor activity (Rattus norvegicus [12]) of 4900 Counts.
